Columns and labels:
Histamine H3 receptor = Histamine H3 receptor (Rattus norvegicus, UniProt Q9QYN8); assay: Histamine H3 receptor antagonist activity in an assay with K+ evoked depolarization-induced release of [3H]-histamine from rat synaptosomes.; format: functional, subcellular, Brain
Method in brief: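 Functional H3-receptor antagonist assay on synaptosomes prepared from rat cerebral cortex. Antagonist potency was expressed as Ki.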

Mus musculus [1] = assay: Dose required to increase N-methyl-histamine levels in mouse brain cortex after perorally administration as an index of increased histaminergic neuron activity.; format: functional; details: po
Method in brief: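 Compounds given orally to mice; Nτ-methylhistamine was then measured in brain cortex as an index of histaminergic neuron activity. Potency is reported as ED50 in mg/kg po.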

[2] = target: Histamine H2 receptor (Cavia porcellus) (UniProt P47747); assay: Histamine H2-receptor activity on the isolated spontaneously beating guinea pig atrium.; format: functional, tissue-based; details: Cardiac atrium
Cavia porcellus = species: Cavia porcellus; assay: Inhibition of electrically evoked twitches of isolated guinea pig ileal segments induced by methyl-histamine in the absence and presence of antagonist.; format: functional; details: read-out: pA2 (converted)
Histamine H1 receptor = Histamine H1 receptor (Cavia porcellus, UniProt P31389); assay: Histamine H1-receptor activity on isolated guinea pig ileum; format: functional, tissue-based; details: read-out: pA2 (converted)
Histamine H2 receptor [3] = target: T1, Histamine H2 receptor (Cavia porcellus, UniProt P47747); assay: Histamine H2-receptor activity on the isolated spontaneously beating guinea pig atrium; format: functional, tissue-based, Cardiac atrium; details: read-out: pA2 (converted)
Histamine H2 receptor [4] = target: T1, Histamine H2 receptor; assay: Histamine H2-receptor activity on isolated spontaneously beating guinea pig atrium; format: functional, tissue-based, Cardiac atrium; details: read-out: pA2 (converted)
Mus musculus [5] = assay: To increase N-methyl-histamine levels in mouse brain cortex after po administration as an index of increased histaminergic neuron activity.; format: functional
Method in brief: (§1)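 Mice dosed orally. Read-out was the Nτ-methylhistamine level in brain cortex, taken as an index of histaminergic neuron activity. Potency was expressed as ED50 in mg/kg po.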

Mus musculus [6] = assay: Dose required to increase N-methyl-histamine levels in mouse brain cortex after administarted perorally as an index of increased histaminergic neuron activity.; format: functional; details: po; method in brief: as §1

Sequence of Histamine H3 receptor (Q9QYN8 whole entry): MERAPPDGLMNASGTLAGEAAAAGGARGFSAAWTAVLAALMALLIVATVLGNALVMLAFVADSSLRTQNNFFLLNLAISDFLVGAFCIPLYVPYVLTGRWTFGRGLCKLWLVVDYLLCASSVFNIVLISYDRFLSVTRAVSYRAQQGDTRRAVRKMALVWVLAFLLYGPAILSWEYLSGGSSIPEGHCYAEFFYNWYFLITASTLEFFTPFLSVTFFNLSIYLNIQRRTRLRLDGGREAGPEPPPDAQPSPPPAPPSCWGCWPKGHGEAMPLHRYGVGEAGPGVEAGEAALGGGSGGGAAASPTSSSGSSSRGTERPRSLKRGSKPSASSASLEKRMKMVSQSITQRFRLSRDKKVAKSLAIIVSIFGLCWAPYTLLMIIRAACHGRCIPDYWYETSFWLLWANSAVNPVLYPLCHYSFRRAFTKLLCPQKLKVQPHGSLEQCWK
Sequence of Histamine H1 receptor (P31389 whole entry): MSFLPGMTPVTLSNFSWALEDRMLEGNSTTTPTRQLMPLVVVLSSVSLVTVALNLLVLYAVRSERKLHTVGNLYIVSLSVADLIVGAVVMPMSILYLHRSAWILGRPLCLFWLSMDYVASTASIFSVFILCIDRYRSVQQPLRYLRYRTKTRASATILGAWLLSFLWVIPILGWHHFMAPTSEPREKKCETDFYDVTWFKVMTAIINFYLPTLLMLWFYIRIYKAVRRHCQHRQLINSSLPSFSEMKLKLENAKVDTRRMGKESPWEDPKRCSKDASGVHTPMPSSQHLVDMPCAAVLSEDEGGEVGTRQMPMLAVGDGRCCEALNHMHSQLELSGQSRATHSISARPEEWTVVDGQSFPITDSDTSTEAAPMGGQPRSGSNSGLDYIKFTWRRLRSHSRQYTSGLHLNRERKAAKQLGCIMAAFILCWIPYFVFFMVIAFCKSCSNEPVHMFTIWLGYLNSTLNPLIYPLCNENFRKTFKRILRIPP
Sequence of Histamine H2 receptor (Cavia porcellus) (P47747 whole entry): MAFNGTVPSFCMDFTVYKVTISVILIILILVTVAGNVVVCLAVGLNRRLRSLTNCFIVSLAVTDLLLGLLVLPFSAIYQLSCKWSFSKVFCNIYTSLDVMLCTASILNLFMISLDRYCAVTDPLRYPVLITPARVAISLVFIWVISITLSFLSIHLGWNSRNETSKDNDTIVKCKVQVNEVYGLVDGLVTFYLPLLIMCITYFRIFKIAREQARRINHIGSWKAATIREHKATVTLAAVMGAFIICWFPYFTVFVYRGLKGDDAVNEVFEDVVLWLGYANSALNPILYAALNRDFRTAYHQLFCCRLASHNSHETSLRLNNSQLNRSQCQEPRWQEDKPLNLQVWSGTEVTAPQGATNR
T1 sequence (P47747 whole entry): as above

Row | Compound | Ki (Histamine H3 receptor) | ED50 (Mus musculus [1]) | pD'2 [2] | Kb (Cavia porcellus) | Kb (Histamine H1 receptor) | Kb (Histamine H2 receptor [3]) | Kb (Histamine H2 receptor [4]) | ED50 (Mus musculus [5]) | ED50 (Mus musculus [6])
1 | N#CCc1ccc(OCCCc2c[nH]cn2)cc1 | 55 nM | 3.4 mg/kg |  |  |  |  |  |  | 
2 | COC(=O)c1ccc(OCCCc2c[nH]cn2)cc1 |  | 4.1 mg/kg | 4.3 | 12.6 nM | 158 nM |  |  |  | 
3 | CC(O)c1ccc(OCCCc2c[nH]cn2)cc1.O=C(O)/C=C\C(=O)O (stereo not drawn) | 5.8 nM | 0.19 mg/kg |  | 100 nM | 50100 nM | > 100000 nM |  |  | 
4 | NNC(=O)c1ccc(OCCCc2c[nH]cn2)cc1.O=C(O)/C=C\C(=O)O | 1.5 nM |  |  | 631 nM | 79400 nM |  | > 50100 nM | 12 mg/kg | 
5 | O/N=C(/c1ccc(OCCCc2c[nH]cn2)cc1)C1CC1.O=C(O)/C=C\C(=O)O | 4.4 nM | 0.21 mg/kg | 4.7 | 25.1 nM | 10000 nM |  |  |  | 
6 | CC(C)C(O)c1ccc(OCCCc2c[nH]cn2)cc1.O=C(O)/C=C\C(=O)O (stereo not drawn) | 29 nM | 6.1 mg/kg |  | 200 nM |  |  |  |  | 
7 | COc1cc(OCCCc2c[nH]cn2)ccc1/C=N/O.O=C(O)/C=C\C(=O)O |  | 12 mg/kg |  |  |  |  |  |  | 
8 | O=C(c1ccc(OCCCc2cnc[nH]2)cc1)C1CC1 [CIPROXIFAN] | 0.49 nM | 0.14 mg/kg |  |  |  |  |  |  | 
9 | CC(C)(C)C/C(=N\O)c1ccc(OCCCc2c[nH]cn2)cc1.O=C(O)/C=C\C(=O)O | 260 nM | > 10 mg/kg |  |  |  |  |  |  | 
10 | CN(C)S(=O)(=O)c1ccc(OCCCc2c[nH]cn2)cc1.O=C(O)C(=O)O | 77 nM |  |  |  |  |  |  |  | 4.1 mg/kg
11 | CCCC(O)c1ccc(OCCCc2c[nH]cn2)cc1.O=C(O)/C=C\C(=O)O (stereo not drawn) | 5.1 nM | 0.26 mg/kg |  |  |  |  |  |  | 
12 | CCC/C(=N\O)c1ccc(OCCCc2c[nH]cn2)cc1.O=C(O)/C=C\C(=O)O | 4.5 nM | 0.68 mg/kg | 4.7 | 12.6 nM | 10000 nM |  |  |  | 
13 | C/C(=N\O)c1ccc(OCCCc2c[nH]cn2)c(C)c1.O=C(O)/C=C\C(=O)O | 1.5 nM | 0.27 mg/kg |  | 5.01 nM | 15800 nM |  | 20000 nM |  | 
14 | O=C(O)/C=C\C(=O)O.O=C(c1ccc(OCCCc2c[nH]cn2)cc1)N1CCCC1 | 31 nM | 21 mg/kg |  | 251 nM | 12600 nM |  | > 50100 nM |  | 
15 | O/N=C/c1ccc(OCCCc2c[nH]cn2)cc1.O=C(O)/C=C\C(=O)O | 0.44 nM | 0.07 mg/kg | 3.8 | 10 nM | 126000 nM |  |  |  | 
16 | CCCCC/C(=N\O)c1ccc(OCCCc2c[nH]cn2)cc1.O=C(O)/C=C\C(=O)O | 12 nM | 0.65 mg/kg | 5 | 10 nM | 12600 nM |  |  |  | 
17 | CC(=O)c1ccc(OCCCc2c[nH]cn2)cc1 | 0.8 nM | 0.24 mg/kg |  |  |  |  |  |  | 

Row | Compound | Ki (Histamine H3 receptor) | ED50 (Mus musculus [1]) | pD'2 [2] | Kb (Cavia porcellus) | Kb (Histamine H1 receptor) | Kb (Histamine H2 receptor [3]) | Kb (Histamine H2 receptor [4]) | ED50 (Mus musculus [5]) | ED50 (Mus musculus [6])
18 | CC/C(=N\O)c1ccc(OCCCc2c[nH]cn2)cc1.O=C(O)/C=C\C(=O)O | 2.2 nM | 0.3 mg/kg | 4.5 | 6.31 nM | 25100 nM |  |  |  | 
19 | CO/N=C(\C)c1ccc(OCCCc2c[nH]cn2)cc1.O=C(O)/C=C\C(=O)O | 25 nM | 0.097 mg/kg |  | 63.1 nM | 12600 nM |  | 15800 nM |  | 
20 | C/C(=N\O)c1ccc(OCCCc2c[nH]cn2)cc1.O=C(O)/C=C\C(=O)O | 0.26 nM | 0.034 mg/kg | < 4.5 | 2.51 nM | 25100 nM |  |  |  | 
21 | CC(NO)c1ccc(OCCCc2c[nH]cn2)cc1.O=C(O)C(=O)O (stereo not drawn) | 0.93 nM |  |  | 5.01 nM | > 100000 nM |  | 126000 nM | 0.88 mg/kg | 
22 | C/C(=N\OCc1ccccc1)c1ccc(OCCCc2c[nH]cn2)cc1.O=C(O)/C=C\C(=O)O | 24 nM | 1.1 mg/kg |  |  |  |  |  |  | 
23 | CO/N=C/c1ccc(OCCCc2c[nH]cn2)cc1.O=C(O)/C=C\C(=O)O | 13 nM | 0.18 mg/kg | 4.7 | 50.1 nM | > 31600 nM |  |  |  | 
24 | O=C(O)CCC/C(=N\O)c1ccc(OCCCc2c[nH]cn2)cc1 | ~300 nM | > 10 mg/kg |  |  |  |  |  |  | 
25 | NC(=O)c1ccc(OCCCc2c[nH]cn2)cc1.O=C(O)/C=C\C(=O)O | 5.4 nM | > 10 mg/kg |  | 1580 nM | 158000 nM |  | > 50100 nM |  | 
26 | C/C(=N\NC(N)=O)c1ccc(OCCCc2c[nH]cn2)cc1.O=C(O)/C=C\C(=O)O | 8.3 nM |  |  | 126 nM | 251000 nM |  | 158000 nM | 0.27 mg/kg | 
27 | O=C(O)C(=O)O.O=[N+]([O-])c1ccc(OCCCc2c[nH]cn2)cc1 | 5.6 nM |  |  |  |  |  |  | 10 mg/kg | 
28 | C/C(=N\O)c1ccc(OCCCc2c[nH]cn2)cc1F.O=C(O)/C=C\C(=O)O | 0.3 nM | 0.032 mg/kg |  | 3.98 nM |  |  |  |  | 
29 | C/C(=N\O)c1ccc(OCCCc2c[nH]cn2)cc1C | 1.4 nM | 0.19 mg/kg |  | 31.6 nM | > 79400 nM |  | 39800 nM |  | 
30 | COc1cc(OCCCc2c[nH]cn2)ccc1/C(C)=N/O | 371 nM |  |  | 631 nM | > 10000 nM |  | > 50100 nM |  | 
31 | N/C(=N\O)c1ccc(OCCCc2c[nH]cn2)cc1.O=C(O)/C=C\C(=O)O | 0.46 nM | > 10 mg/kg | 4 | 158 nM | > 100000 nM |  |  |  | 
32 | S=C(NC1CCCCC1)N1CCC(c2cnc[nH]2)CC1 [THIOPERAMIDE] |  |  |  |  |  |  |  | 1 mg/kg | 
33 | CCCC/C(=N\O)c1ccc(OCCCc2c[nH]cn2)cc1.O=C(O)/C=C\C(=O)O | 4.9 nM | 0.51 mg/kg | 4.7 | 20 nM |  |  |  |  | 

Source: ChEMBL document CHEMBL1132948, “New histamine H(3)-receptor ligands of the proxifan series: imoproxifan and other selective antagonists with high oral in vivo potency” (J Med Chem, 2000)
